From PubChem BioAssay
Compounds with a hit are over-represented: about 1.5% of the library has one in this group of screens.
MEX-5 binding = C. elegans MEX-5 TCR-2 RNA binding activity | Q9XUB2 | MEX-5/FITC-TCR2 RNA binding, fluorescence polarization; stronger effect = lower value | activity score (negative = inhibition of binding), % at 10 µM | 0.38% of 300,000 active | AID 1832;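 active = inhibition past about -25% in most replicates, and total fluorescence under double the plate's negative control median, limit read from the data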
FID counter = counter-screen for HCV NS3 helicase inhibitors: DNA intercalator displacement; DNA fluorescent intercalator displacement, fluorescence; inhibition, % at 7.9 µM; 0.17% of 290,000 active; in the data active = inhibition above about 37%;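 also: higher means more ethidium bromide displaced from hairpin DNA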
CendR NRP1 mod = modulators of CendR peptide binding to human neuropilin-1. O14786. FAM-RPARPAR peptide binding to NRP-1, fluorescence polarization. inhibition, % at 25 µM. 0.85% of 360,000 active. AID 602438;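 active = inhibition or corrected inhibition above about 18%, plus a signal ratio from 0.5 to 1.5, limit read from the data, passing the limit was not always enough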
Target sequence (O14786 whole entry, looked up): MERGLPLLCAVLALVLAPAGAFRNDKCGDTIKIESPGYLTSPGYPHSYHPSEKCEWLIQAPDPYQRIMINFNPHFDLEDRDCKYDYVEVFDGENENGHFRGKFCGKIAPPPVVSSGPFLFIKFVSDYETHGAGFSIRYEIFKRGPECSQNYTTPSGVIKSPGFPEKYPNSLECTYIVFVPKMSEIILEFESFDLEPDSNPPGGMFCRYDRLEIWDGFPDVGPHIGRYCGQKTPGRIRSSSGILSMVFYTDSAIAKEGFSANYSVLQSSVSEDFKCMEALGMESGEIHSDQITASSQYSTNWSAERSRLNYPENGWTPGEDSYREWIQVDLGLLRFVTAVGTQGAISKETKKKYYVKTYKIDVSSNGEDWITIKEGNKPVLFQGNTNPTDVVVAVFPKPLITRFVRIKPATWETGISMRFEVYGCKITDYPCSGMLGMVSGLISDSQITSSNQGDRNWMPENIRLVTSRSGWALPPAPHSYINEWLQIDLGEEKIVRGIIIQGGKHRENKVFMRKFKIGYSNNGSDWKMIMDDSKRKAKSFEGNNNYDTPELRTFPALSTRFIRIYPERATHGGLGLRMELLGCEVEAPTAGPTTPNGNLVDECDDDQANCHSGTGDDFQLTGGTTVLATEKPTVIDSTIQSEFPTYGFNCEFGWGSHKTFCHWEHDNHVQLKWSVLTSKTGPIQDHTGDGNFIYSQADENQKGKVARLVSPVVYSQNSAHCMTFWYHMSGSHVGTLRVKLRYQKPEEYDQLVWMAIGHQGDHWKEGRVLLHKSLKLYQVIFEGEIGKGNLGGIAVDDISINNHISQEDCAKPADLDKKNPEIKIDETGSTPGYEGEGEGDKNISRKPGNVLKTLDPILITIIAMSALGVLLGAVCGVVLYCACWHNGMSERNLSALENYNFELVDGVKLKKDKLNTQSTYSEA
core dimer inh = HCV core protein dimerization inhibition; TR-FRET GST/Flag-core106 dimerization, 1536-well; inhibition, % at 5 µM; 0.33% of 300,000 active;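 active = inhibition above the mean of all tested compounds plus 3 SD, set per screening campaign, cut at about 45% in these data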
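Material: GST/Flag-tagged HCV core106 proteins. Incubation: 4 h, 22.5 °C incubation. Read-out basis: inhibition (%) from 671 over 617 nm ratio. Measured by: TR-FRET, excitation 340 nm, emission 617 and 671 nm.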
Large screens that a line does not name were inactive.

Cc1cccc(-c2nc(=S)c3c(n2Cc2ccco2)CCCC3)c1	core dimer inh 63.7 (no result: MEX-5 binding)
CCc1ccc[n+](-c2[nH]c(=O)sc2/C=N/NC([S-])=Nc2ccccc2)c1	MEX-5 binding -55.4
CC(C)N1CCC(N2CCN(Cc3ccc(-c4ccccc4Cl)o3)CC2CCO)CC1 (stereo unspecified)	FID counter 53
Cc1ccc(C(=O)C(C)Sc2nnc(N)s2)cc1 (stereo unspecified)	none
COc1ccc(Cc2c(-c3ccc(OC)c(OC)c3)nc3cc(C)c(Br)c(C)n23)c(C)c1	none (no result: MEX-5 binding, FID counter, core dimer inh)
Cc1cc2cc(CNC(=S)NCc3ccccc3)ccc2n1C	CendR NRP1 mod 22
CCC(CC)NC(=O)c1ccc2nc[nH]c2c1	CendR NRP1 mod 29.2
N#CC1=C2SCN(c3ccccc3)CN2C(=O)CC1c1cccs1 (stereo unspecified)	none
COc1ccc(C(=O)Nc2oc(-c3ccccc3)c(-c3ccccc3)c2C#N)cc1OC	none
CNC(=O)C1(c2ccccc2)CCCCC1	none (no result: MEX-5 binding, FID counter, core dimer inh)
CCCCN1CC[C@H]2C=CC[C@@H](C(=O)NCc3ccc(OC)cc3)[C@H]2C1=O	CendR NRP1 mod 21 (no result: FID counter)
CCc1ccc(C(C#N)=CC=Cc2ccccc2)cc1	none (no result: MEX-5 binding, FID counter, core dimer inh)
O=C(NCc1ccccc1)c1cccc(S(=O)(=O)N2CCOCC2)c1	none
N=C1C(c2nc(-c3ccc(Br)cc3)cs2)=C(O)CN1NC(=O)c1ccc([N+](=O)[O-])cc1	core dimer inh 52.8
CCCNC(=O)C1(C)CCCN(C(=O)COCc2ccccc2)C1 (stereo unspecified)	none (no result: MEX-5 binding, FID counter, core dimer inh)
c1ccc2c(c1)Sc1cnccc1N2CC1CO1 (stereo unspecified)	none (no result: MEX-5 binding, FID counter, core dimer inh)
C=CCNC(=O)CSc1nnc(-c2cccc(S(=O)(=O)N3CCOCC3)c2)o1	none (no result: MEX-5 binding, FID counter, core dimer inh)
Cc1cc(Cl)cc2c(N=Nc3ccccc3C(=O)O)c(O)[nH]c12	none
Cc1coc2c1c(C)cc1oc(=O)c(CC(=O)NCCC(=O)O)c(C)c12	CendR NRP1 mod 20
COc1ccc(/C=N\NC(=O)c2ccc(F)cc2)cc1COc1cc(F)ccc1[N+](=O)[O-]	none (no result: core dimer inh)
O=C(NCC1CC1)c1onc(CSc2nc3ccccc3[nH]2)c1C(=O)NCC1CC1	CendR NRP1 mod 25.8
O=C(c1ccco1)N(CCC(c1ccccc1)c1ccco1)Cc1ccco1 (stereo unspecified)	core dimer inh 52
CC1(C)C(=O)Nc2ccccc2N1C(=O)COc1ccc(S(=O)(=O)N2CCOCC2)cc1Cl	core dimer inh 64.9
CCCCn1c(/C=C/c2ccco2)nc2ccccc21	none
Cc1nn(-c2ccccc2)c(C)c1/C=N/n1cnnc1	none
NC(Cc1ccc(F)cc1)c1csc(Nc2cc(Oc3ccccc3)ncn2)n1 (stereo unspecified)	none (no result: MEX-5 binding, FID counter, core dimer inh)
Nc1ccc2nc3c(=O)n(CCc4ccccc4)c(=O)[nH]c3nc2c1	MEX-5 binding -52.0
COc1cc(C(=O)N(C)C2CCCCC2)cc(OC)c1OC	none (no result: MEX-5 binding, FID counter, core dimer inh)
Cc1ccccc1-n1c(SC(C)C(=O)NCC2CCCO2)nnc1-c1ccncc1 (stereo unspecified)	none (no result: MEX-5 binding, FID counter, core dimer inh)
CCOc1ccc(Nc2ccc(N)c(S(=O)(=O)O)c2)cc1	CendR NRP1 mod 40 (no result: MEX-5 binding, FID counter, core dimer inh)
COC(=O)[C@@]12C[C@@H](CC(=O)NCC34CC5CC(CC(C5)C3)C4)C(=O)N(Cc3ccc4c(c3)OCO4)C1=CCC(C)(C)C2	none (no result: MEX-5 binding, FID counter, core dimer inh)
COc1cccc(OCc2cc(/C=N/NC(=O)c3ccn[nH]3)ccc2OC)c1	core dimer inh 48
COc1ccc(/C=C2\SC(=S)N(NC(=O)c3ccncc3)C2=O)cc1OC	none (no result: CendR NRP1 mod)
O=[N+]([O-])c1ccc(Sc2cccc[n+]2[O-])c2nonc12	CendR NRP1 mod 34 (no result: core dimer inh)
CC(C)(C)C(=O)c1sc2nc(-c3cccs3)cc(C(F)(F)F)c2c1N	MEX-5 binding -74.0
CCN(CC)CCCNC(=O)CCC(=O)NNc1nc2ccccc2c2nc(C)nn12	MEX-5 binding -54.1
Cc1ccc(C2C3CN(C(C)C)CC=C3C(C#N)=C(N)C2(C#N)C#N)cc1 (stereo unspecified)	MEX-5 binding -27.9 (no result: FID counter)
c1ccc2c(c1)CC(N1CCCCC1)c1ccccc1S2 (stereo unspecified)	CendR NRP1 mod 40.6 (no result: MEX-5 binding, FID counter)
O=C(Cc1ccccc1)NCC(=O)N/N=C/c1ccc(C(=O)O)cc1	none
CC(/C=C/c1ccccc1)=N\NC(=O)CCc1ccccc1	CendR NRP1 mod 24
CC(C)(C)c1cc[n+](-c2[nH]c(=O)sc2/C=N/N=C(\[O-])c2cccnc2)cc1	none
CC(C)N(CCNCC(O)COc1ccc(C(C)(C)c2ccccc2)cc1)C(C)C (stereo unspecified)	FID counter 42
OCc1ccccc1OCCOc1ccc(Cl)c2cccnc12	none
Cc1ccc(C(O)c2ncc(-c3ccccc3Cl)[nH]2)cc1F (stereo unspecified)	none (no result: MEX-5 binding, FID counter, core dimer inh)
O=C(c1ccco1)[C@@H]1[C@@H]2C(=O)N(c3ccccc3)C(=O)[C@@H]2C2c3ccccc3C=CN21 (stereo partly specified)	MEX-5 binding -29.6
Cc1ccc(C(=O)NCCCc2ccccc2)c(C)c1	CendR NRP1 mod 22
Cc1c(N=C2Nc3cccc4cccc2c34)c(=O)n(-c2ccccc2)n1C	MEX-5 binding -41.1
COc1ccccc1Cc1c(-c2ccco2)nc2cc(C)c(Br)c(C)n12	none (no result: MEX-5 binding, FID counter, core dimer inh)
Cc1ccccc1-c1csc(C(O)c2ccccc2)n1 (stereo unspecified)	none (no result: MEX-5 binding, FID counter, core dimer inh)
CCOC(=O)[C@]12CCC=C1N(Cc1ccc3c(c1)OCO3)C(=O)[C@H](CC(=O)NCCCN1CCCC1=O)C2	none (no result: MEX-5 binding, FID counter, core dimer inh)
O=C(NCc1ccccc1)c1cccc(S(=O)(=O)N2CCCCC2)c1	CendR NRP1 mod 31
NS(=O)(=O)c1ccc(CCNC(=O)c2cc(-c3ccccc3)nc3ccccc23)cc1	CendR NRP1 mod 30
C#CCOCCOCCOCCNc1nc(N2CCN(C(=O)CCCCCCCCCCNC(=O)[C@H](CO)n3cc(CCCCCN)nn3)CC2)nc(N2CCN(C(=O)CCCCCCCCCCNC(=O)[C@H](CCCN=C(N)N)n3cc(C[C@@H](C)CC)nn3)CC2)n1	none (no result: MEX-5 binding, FID counter, CendR NRP1 mod)
N=C1C(c2nc(-c3cccc([N+](=O)[O-])c3)cs2)=C(O)CN1NC(=O)c1ccco1	none
CC(=O)Nc1nnc([N+](=O)[O-])s1	none (no result: MEX-5 binding, FID counter, core dimer inh)
O=C(NN1C(=O)/C(=C/C=C/c2ccco2)SC1=S)c1ccncc1	core dimer inh 47
O=C(CN1C(=O)C(=O)N(C2CCCC2)C1=O)Nc1ccc(F)cc1F	none (no result: MEX-5 binding, FID counter, core dimer inh)
COc1ccccc1NC(=O)Nc1nnc([C@H]2C[C@H](O)[C@@H](CO)O2)s1	none (no result: MEX-5 binding, FID counter, core dimer inh)
c1ccc(C2CC(c3ccccc3)n3c(nc4ccccc43)N2)cc1 (stereo unspecified)	CendR NRP1 mod 24
OC(CN1CCN(Cc2ccccc2)CC1)Cn1c2ccccc2c2ccccc21 (stereo unspecified)	none
Cc1ccc(-n2c(C)cc(-c3csc(N)n3)c2C)cc1	none
COc1ccc(C2C(C(=O)c3cccs3)=C(O)C(=O)N2c2nnc(C)s2)cc1OC (stereo unspecified)	MEX-5 binding -59.9
